SENP6 block = SENP6 protease inhibitors, primary screen, biochemical, luminescence, uHTS; Recombinant SENP6 catalytic domain, aminoluciferin luminescence; Sentrin-specific protease 6 (Homo sapiens), Q9GZR1; AID 2599, 2010; inhibition, % at 10 µM; 330,000 compounds, 1.8% hits;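 active means inhibition above about 50% at the single tested dose, limit read from the data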
SENP8 block-1 = SENP8 protease inhibitors, primary screen, biochemical, luminescence; Sentrin-specific protease 8 (Homo sapiens), Q96LD8; purified SENP8, Z-RLRGG-aminoluciferin cleavage; inhibition, % at 10 µM; 330,000 compounds, 1.2% hits; AID 2540, 2010; in the data active means inhibition above about 50%
SENP1 inh = human SENP1 catalytic domain inhibitors, primary screen, biochemical, FRET, uHTS | Sentrin-specific protease 1 (Homo sapiens), Q9P0U3 | recombinant SENP1 catalytic domain, CyPet-SUMO1-YPet FRET cleavage | inhibition, % at 10 µM | 360,000 compounds, 0.21% hits;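 active means inhibition at least 30% at 10 µM, raw YFP signal under a set limit, fluorescence ratio 0.5 to 1.5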
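material = recombinant human SENP1 catalytic domain, His6-tagged | quantity = 20 pM enzyme | reagent = 25 nM SUMO1 FRET substrate | compound dosing = 10 µM single point, 0.5% DMSO | timing = 50 min enzyme reaction, room temperature, light-protected | detection = FRET, CFP and YFP emission | control set = no-enzyme low, enzyme-DMSO high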
SENP7 inh = SENP7 protease inhibitors, primary screen, biochemical, luminescence, uHTS; inhibition, % at 5 µM; recombinant SENP7, Z-RLRGG-aminoluciferin luminescence, 40 min; 330,000 compounds, 1.5% hits; AID 434973, 2010;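 active means inhibition above about 50% at the single test dose, limit read from the data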
Target sequence (Q9BQF6 706-1050 limits assumed): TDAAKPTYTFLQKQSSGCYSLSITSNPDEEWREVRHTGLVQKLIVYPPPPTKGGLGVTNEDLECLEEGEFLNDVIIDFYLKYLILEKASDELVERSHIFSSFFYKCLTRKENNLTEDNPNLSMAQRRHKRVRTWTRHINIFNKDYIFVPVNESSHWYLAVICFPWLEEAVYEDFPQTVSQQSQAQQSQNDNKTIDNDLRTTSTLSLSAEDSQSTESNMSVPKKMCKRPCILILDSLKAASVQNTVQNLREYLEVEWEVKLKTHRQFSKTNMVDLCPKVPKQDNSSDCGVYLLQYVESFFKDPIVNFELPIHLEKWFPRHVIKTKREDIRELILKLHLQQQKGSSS
SENP8 block-2 = human SENP8 protease inhibitors, primary screen, biochemical, fluorescence, Nedd8 protein substrate, uHTS. AID 602440, 2012. Sentrin-specific protease 8 (Homo sapiens), Q96LD8. recombinant SENP8. inhibition, % at 20 µM. 360,000 compounds, 0.64% hits; in the data active means inhibition mostly above about 40%, no sharp cut-off; inactive means mostly below about 27%
Platelet DG rel = inhibitors of platelet dense granule secretion, primary screen, cell-based, MLPCN, human platelets; human platelet-rich plasma, SFLLRN dense granule ATP release, luminescence; 300,000 compounds, 0.22% hits; inhibition, %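 (compounds screened at 7.5 µM in platelet-rich plasma)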;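 active means mean replicate score, as percent of positive control, at or above 50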
SENP8 confirm = SENP8 protease inhibitors, retest, confirmation, biochemical, luminescence, single concentration. AID 488912, 2010. Recombinant SENP8, Z-RLRGG-aminoluciferin luminescence, 60 min. inhibition, % at 12.5 µM. 6,200 compounds, 40% hits. shares compounds with SENP7 inh;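 active means mean inhibition across replicates above about 50%, limit read from the data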
SENP6 confirm = SENP6 protease inhibitors, confirmation, biochemical, luminescence, single concentration; inhibition, % at 12.5 µM; recombinant SENP6, Z-RLRGG-aminoluciferin luminescence; shares compounds with SENP7 inh; 6,200 compounds, 58% hits; AID 488915, 2010
SENP7 conf = SENP7 protease inhibitors, retest, confirmation, biochemical, luminescence, single concentration; shares compounds with SENP7 inh; inhibition, % at 12.5 µM; recombinant SENP7, Z-RLRGG-aminoluciferin luminescence, 40 min; 6,200 compounds, 69% hits
Casp3 SENP sel = caspase-3 protease inhibitors, confirmation, selectivity assay for SENP inhibitor project, biochemical, single concentration. shares compounds with SENP7 inh. purified caspase-3, Z-DEVD-aminoluciferin luminescence, 60 min. inhibition, % at 12.5 µM. 6,200 compounds, 60% hits;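 active means mean inhibition above about 50%, limit read from the data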
SENP luc ctr = luminescence interference (SENP counter-screen); shares compounds with SENP7 inh; Pre-incubated SENP8/Z-RLRGG-aminoluciferin, luciferase luminescence interference; inhibition, % at 12.5 µM; 6,200 compounds, 39% hits; AID 488919;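 active means mean inhibition above about 50% when retested at one dose, limit read from the data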
Hits are given with their value; i = inactive; nt = no result shown. Hits are enriched below; roughly 2.6% of the tested compounds scored in any of these assays.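 How the source made its calls, unless noted: active means mean inhibition above about 50% in the one-dose retest (limit read from the data); inactive means the rest.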

SMILES	SENP6 block	SENP8 block-1	SENP1 inh	SENP7 inh	SENP8 block-2	Platelet DG rel	SENP8 confirm	SENP6 confirm	SENP7 conf	Casp3 SENP sel	SENP luc ctr
CCN1C(=O)c2cccc3c(S(=O)(=O)Nc4ncccc4C)ccc1c23	i	i	i	64.4	i	i	i	i	i	i	i
CC(=O)N[C@@H](Cc1c[nH]c2ccccc12)C(=O)NC1CCCc2ccccc21 (stereo not given in full)	i	i	i	i	i	i	nt	nt	nt	nt	nt
c1ccc(COc2ccc(OCCCn3cncn3)cc2)cc1	73	52	i	77	i	i	74	73	89	77	74
NNc1nc2c(-c3ccc(Cl)cc3)nnn2c2ccccc12	85	i	i	i	i	i	i	i	i	i	i
Cc1cccc(OCC(=O)N/N=C/c2sc(=O)n(Cc3cccc(C(=O)O)c3)c2Cl)c1	i	i	i	i	i	i	nt	nt	nt	nt	nt
CC(=O)Nc1ccc(-c2nc3ccc(NC(C)=O)cc3o2)cc1	i	i	i	i	i	i	nt	nt	nt	nt	nt
N#C/C(C(N)=O)=c1/ccc2c(c1)N1C3=C(CCCC3)CC3CCCCC31N=2 (stereo not given)	i	i	nt	i	nt	i	nt	nt	nt	nt	nt
CCOC(=O)N1CCN(C(=O)Nc2ccc3nc(C)sc3c2)CC1	i	i	i	i	i	i	nt	nt	nt	nt	nt
Cc1occc1C(=O)O/N=C(\N)c1ccccc1	94	91	i	93	i	72	94	95	102	98	94
O=C(c1ccc(OC2CCN(CCc3ccccc3)CC2)cc1)N1CCC[C@H]1CO	i	i	i	i	i	i	nt	nt	nt	nt	nt
Cn1c(C(=O)Nc2ccccc2)cc2sccc21	53	i	i	i	i	i	i	i	68	i	54
Cc1nn2cc(-c3ccc(-c4ccccc4)cc3)nc2s1	i	i	i	58	i	i	i	i	i	i	i
Cc1ccc(-c2onc3ccc(Br)cc23)cc1	i	i	i	i	i	i	nt	nt	nt	nt	nt
Cc1cccc(N=C2C(=O)Nc3c(Cl)cccc32)c1	i	i	i	i	i	i	nt	nt	nt	nt	nt
COc1ccc(C2=NCCn3nc4cc([N+](=O)[O-])ccc4c32)cc1	i	i	i	i	i	i	nt	nt	nt	nt	nt
O=S(=O)(NC1CCCCC1NCc1ccco1)c1ccc(Cl)cc1 (stereo not given)	i	i	i	92	i	i	i	i	i	i	i
Cc1ccc(N2C(=O)c3cccc4cccc(c34)C2=O)cc1	i	i	i	i	i	i	nt	nt	nt	nt	nt
COc1ccc(-c2nn(C)c3sc(C(=O)NCCN(C)C)cc23)cc1OC	i	i	i	i	i	i	nt	nt	nt	nt	nt
COc1ccc(-c2coc3c(C(=O)NCc4ccc(F)c(F)c4)cccc23)c(C)c1	nt	nt	i	nt	i	nt	nt	nt	nt	nt	nt
CCCCN1C(=O)/C(=C/C=C2\N(C)c3ccccc3C2(C)C)SC1=S	i	i	nt	i	nt	i	nt	nt	nt	nt	nt
COc1ccc(OC)c(N/C=C/C(=O)c2ccc(OC)c(OC)c2)c1	i	i	i	i	i	i	nt	nt	nt	nt	nt
